9 compounds from ChEMBL document CHEMBL1148755, “Structural analogues of smoothened intracellular loops as potent inhibitors of Hedgehog pathway and cancer cell growth” (J Med Chem, 2007) can be followed below.

Square brackets hold non-standard residues; d marks the D form. Peptide text beside a SMILES is read from it. * marks the point of attachment. Palmitoyl = CCCCCCCCCCCCCCCC(=O)*; Myristoyl = CCCCCCCCCCCCCC(=O)*; Nle = CCCC[C@H](N)C(=O)O Bounds are passed on as bounds.

What is called IC50 is the concentration that inhibits the measured activity by half. Low values mean greater potency, high ones weaker potency.

The assay relates to SK-MEL-2. In words: Growth inhibition of SK-Mel2 melanoma cells after 48 hrs by MTT assay. Type of assay: functional, cell-based, Homo sapiens. Conditions: Homo sapiens, SK-MEL-2, 48 h. A digest of the protocol:
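Cells seeded at 200-400 per well in DMEM with 10% FBS and left to attach for 24 h. The next day, inhibitor in medium at 2× was added in an equal volume, and cells were incubated 48 h in a CO2 incubator. Reference plates were read at time of addition for T0 density. MTT staining was read as absorbance at 544 nm and compared with untreated control cells.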
(In general: Tetrazolium assays rely on reduction of a dye to a coloured formazan, in cell work by metabolically active cells.)
`CCCCCCCCCCCCCCCC(=O)N[C@@H](CC(C)C)C(=O)N[C@H](C(=O)N[C@@H](Cc1ccc(O)cc1)C(=O)N[C@@H](C)C(=O)N[C@@H](Cc1ccc(C(=O)c2ccccc2)cc1)C(=O)N[C@@H](Cc1cnc[nH]1)C(=O)N[C@H](C(=O)N[C@@H](CO)C(=O)N[C@@H](Cc1ccccc1)C(=O)N[C@@H](CCCCN)C(=O)N[C@@H](C)C(=O)N[C@@H](CC(C)C)C(=O)N[C@H](CCSC(=O)CCCC[C@@H]1SC[C@@H]2NC(=O)N[C@@H]21)C(=O)O)[C@@H](C)O)[C@@H](C)O` came in with an IC50 of over 15 µM. Regarding `CCCCCCCCCCCCCCCC(=O)NCCCC[C@H](NC(=O)[C@H](Cc1ccc(O)cc1)NC(=O)[C@H](CO)NC(=O)[C@@H](NC(=O)[C@H](CCCCN)NC(=O)CNC(=O)[C@H](CO)NC(=O)[C@H](CC(C)C)NC(=O)[C@@H]1CCCN1C(=O)[C@H](CCC(N)=O)NC(=O)[C@H](Cc1ccc(O)cc1)NC(=O)[C@@H](NC(=O)[C@@H](NC(=O)CNC(C)=O)[C@@H](C)O)[C@@H](C)O)[C@@H](C)O)C(=O)O` (Ac-GTTYQPLSGKTSYK(Palmitoyl)-OH), inhibition was half-maximal at 2.7 µM (IC50). Then `CCCCCCCCCCCCCCCC(=O)NCCCC[C@H](NC(=O)[C@H](CCCNC(=N)N)NC(=O)[C@H](CC(C)C)NC(=O)[C@H](CCSC)NC(=O)[C@@H](NC(=O)[C@H](CCC(=O)O)NC(=O)[C@H](CC(N)=O)NC(=O)[C@@H](NC(=O)[C@H](CCCCN)NC(=O)[C@H](CO)NC(=O)[C@H](C)NC(=O)[C@H](C)NC(=O)[C@H](CCCCN)NC(=O)[C@H](CCC(=O)O)NC(=O)[C@H](CO)NC(=O)[C@H](CC(C)C)NC(=O)[C@H](CC(C)C)NC(=O)CNC(=O)[C@@H]1CCCN1C(=O)[C@H](Cc1c[nH]cn1)NC(=O)[C@H](CC(N)=O)NC(=O)[C@H](CO)NC(=O)[C@H](CCCCN)NC(=O)[C@@H](NC(=O)[C@H](CO)NC(=O)[C@H](Cc1ccccc1)NC(=O)[C@H](CC(C)C)NC(C)=O)[C@@H](C)CC)[C@@H](C)CC)[C@@H](C)O)C(=O)O` (Ac-LFSIKSNHPGLLSEKAASKINETMLRK(Palmitoyl)-OH), with 0.95 µM. Regarding `CCCCCCCCCCCCCCCC(=O)NCCCC[C@H](NC(=O)[C@H](Cc1ccc(O)cc1)NC(=O)[C@H](CO)NC(=O)[C@@H](NC(=O)[C@H](CCCCN)NC(=O)CNC(=O)[C@H](CO)NC(=O)[C@H](CC(C)C)NC(=O)[C@@H]1CCCN1C(=O)[C@H](CCC(N)=O)NC(=O)[C@H](Cc1ccc(O)cc1)NC(=O)[C@@H](NC(=O)[C@@H](NC(=O)CNC(=O)[C@H](CC(C)C)NC(=O)[C@H](C)NC(=O)[C@H](CCCCN)NC(=O)[C@H](Cc1ccccc1)NC(=O)[C@H](CO)NC(=O)[C@@H](NC(=O)[C@H](Cc1cnc[nH]1)NC(=O)[C@H](Cc1c[nH]c2ccccc12)NC(=O)[C@H](C)NC(=O)[C@H](Cc1ccc(O)cc1)NC(=O)[C@@H](NC(=O)[C@H](CC(C)C)NC(C)=O)[C@@H](C)O)[C@@H](C)O)[C@@H](C)O)[C@@H](C)O)[C@@H](C)O)C(=O)O` (Ac-LTYAWHTSFKALGTTYQPLSGKTSYK(Palmitoyl)-OH), the IC50 is 1 µM.

Compound `CCCC[C@H](NC(=O)[C@H](CCCNC(=N)N)NC(=O)[C@H](CCCNC(=N)N)NC(=O)[C@H](CC(N)=O)NC(=O)[C@@H]1CCCN1C(=O)[C@H](Cc1ccccc1)NC(=O)[C@H](Cc1c[nH]c2ccccc12)NC(=O)[C@@H](NC(=O)[C@H](CCCCN)NC(=O)[C@@H](NC(=O)[C@H](CCC(N)=O)NC(=O)[C@H](CCCNC(=N)N)NC(=O)[C@H](CC(C)C)NC(=O)[C@H](C)NC(=O)[C@H](CCCCN)NC(=O)[C@H](Cc1ccccc1)NC(=O)[C@H](CO)NC(=O)[C@@H](NC(=O)[C@H](Cc1cnc[nH]1)NC(=O)[C@H](Cc1c[nH]c2ccccc12)NC(=O)[C@H](C)NC(=O)[C@H](Cc1ccc(O)cc1)NC(=O)[C@@H](NC(=O)[C@H](CC(C)C)NC(C)=O)[C@@H](C)O)[C@@H](C)O)[C@@H](C)CC)[C@@H](C)CC)C(=O)N[C@@H](CCCCN)C(=O)N[C@@H](Cc1c[nH]c2ccccc12)C(=O)N[C@@H](CCCCN)C(=O)N[C@@H](CCCCN)C(=O)O` (Ac-LTYAWHTSFKALRQIKIWFPNRR[Nle]KWKK-OH) came in with an IC50 of over 15 µM. `CCCCCCCCCCCCCCCC(=O)NCCCC[C@H](NC(=O)[C@H](CCCNC(=N)N)NC(=O)[C@H](CC(C)C)NC(=O)[C@H](CCSC)NC(=O)[C@@H](NC(=O)[C@H](CCC(=O)O)NC(=O)[C@H](CC(N)=O)NC(=O)[C@@H](NC(=O)[C@H](CCCCN)NC(=O)[C@H](CO)NC(=O)[C@H](C)NC(=O)[C@H](C)NC(=O)[C@H](CCCCN)NC(=O)[C@H](CCC(=O)O)NC(=O)[C@H](CO)NC(=O)[C@H](CC(C)C)NC(=O)[C@H](CC(C)C)NC(=O)CNC(=O)[C@@H]1CCCN1C(=O)[C@H](Cc1c[nH]cn1)NC(=O)[C@H](CC(N)=O)NC(=O)[C@H](CO)NC(=O)[C@H](CCCCN)NC(=O)[C@@H](NC(=O)[C@H](CO)NC(=O)[C@H](Cc1ccccc1)NC(=O)[C@H](CC(C)C)NC(=O)[C@@H](NC(=O)[C@H](CCSC)NC(=O)[C@@H](NC(=O)CNC(=O)[C@H](CCCNC(=N)N)NC(C)=O)C(C)C)[C@@H](C)O)[C@@H](C)CC)[C@@H](C)CC)[C@@H](C)O)C(=O)O` (Ac-RGVMTLFSIKSNHPGLLSEKAASKINETMLRK(Palmitoyl)-OH): inhibition was half-maximal at 0.9 µM (IC50). As to `CCCCCCCCCCCCCCCC(=O)NCCCC[C@H](NC(=O)[C@H](Cc1ccc(O)cc1)NC(=O)[C@H](CO)NC(=O)[C@@H](NC(=O)[C@H](CCCCN)NC(=O)CNC(=O)[C@H](CO)NC(=O)[C@H](CC(C)C)NC(=O)[C@@H]1CCCN1C(=O)[C@H](CCC(N)=O)NC(=O)[C@H](Cc1ccc(O)cc1)NC(=O)[C@@H](NC(=O)[C@@H](NC(=O)CNC(=O)[C@H](CC(C)C)NC(=O)[C@H](C)NC(=O)[C@H](CCCCN)NC(=O)[C@H](Cc1ccccc1)NC(=O)[C@H](CO)NC(=O)[C@@H](NC(=O)[C@H](Cc1cnc[nH]1)NC(=O)[C@H](Cc1c[nH]c2ccccc12)NC(=O)[C@H](C)NC(=O)[C@H](Cc1ccc(O)cc1)NC(C)=O)[C@@H](C)O)[C@@H](C)O)[C@@H](C)O)[C@@H](C)O)C(=O)O` (Ac-YAWHTSFKALGTTYQPLSGKTSYK(Palmitoyl)-OH), the IC50 turned out to be 1 µM. Turning to `CCCC[C@H](NC(=O)[C@H](CCCNC(=N)N)NC(=O)[C@H](CCCNC(=N)N)NC(=O)[C@H](CC(N)=O)NC(=O)[C@@H]1CCCN1C(=O)[C@H](Cc1ccccc1)NC(=O)[C@H](Cc1c[nH]c2ccccc12)NC(=O)[C@@H](NC(=O)[C@H](CCCCN)NC(=O)[C@@H](NC(=O)[C@H](CCC(N)=O)NC(=O)[C@@H](N)CCCNC(=N)N)[C@@H](C)CC)[C@@H](C)CC)C(=O)N[C@@H](CCCCN)C(=O)N[C@@H](Cc1c[nH]c2ccccc12)C(=O)N[C@@H](CCCCN)C(=O)N[C@@H](CCCCN)C(=O)N[C@@H](CC(C)C)C(=O)N[C@H](C(=O)N[C@@H](Cc1ccc(O)cc1)C(=O)N[C@@H](C)C(=O)N[C@@H](Cc1c[nH]c2ccccc12)C(=O)N[C@@H](Cc1cnc[nH]1)C(=O)N[C@H](C(=O)N[C@@H](CO)C(=O)N[C@@H](Cc1ccccc1)C(=O)N[C@@H](CCCCN)C(=O)N[C@@H](C)C(=O)N[C@@H](CC(C)C)C(=O)O)[C@@H](C)O)[C@@H](C)O` (H-RQIKIWFPNRR[Nle]KWKKLTYAWHTSFKAL-OH), the IC50 is over 15 µM. In turn, `CCCCCCCCCCCCCC(=O)N[C@@H](CC(C)C)C(=O)N[C@H](C(=O)N[C@@H](Cc1ccc(O)cc1)C(=O)N[C@@H](C)C(=O)N[C@@H](Cc1c[nH]c2ccccc12)C(=O)N[C@@H](Cc1cnc[nH]1)C(=O)N[C@H](C(=O)N[C@@H](CO)C(=O)N[C@@H](Cc1ccccc1)C(=O)N[C@@H](CCCCN)C(=O)N[C@@H](C)C(=O)N[C@@H](CC(C)C)C(=O)O)[C@@H](C)O)[C@@H](C)O` (Myristoyl-LTYAWHTSFKAL-OH) had an IC50 of 0.2 µM.
